{"source": "ChEMBL document CHEMBL3085737", "about": "“Inducing secondary metabolite production by the endophytic fungus Fusarium tricinctum through coculture with Bacillus subtilis” (2013)", "type_in_all_cases": "functional", "key": {"Pseudomonas aeruginosa": {"test_system": "Pseudomonas aeruginosa", "test": "Antibacterial activity against multidrug-resistant Pseudomonas aeruginosa B 63230 assessed as growth inhibition by broth microdilution method", "how_it_was_run": "(§1)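 MIC by broth microdilution following CLSI guidelines. Inoculum made by direct colony suspension, giving 5 × 10^5 CFU/mL after the last dilution step. Compounds dosed from 10 mg/mL DMSO stocks up to 64 μg/mL top concentration, where final DMSO was 0.64%. Growth read as OD600 in a microtiter plate reader.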"}, "Escherichia coli": {"test_system": "Escherichia coli", "test": "Antibacterial activity against Escherichia coli ATCC 25922 assessed as growth inhibition by broth microdilution method", "how_it_was_run": "(§2)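 MIC by broth microdilution following CLSI guidelines; inoculum made by direct colony suspension, 5 × 10^5 CFU/mL after the final dilution. Compounds were added from a 10 mg/mL DMSO stock, tested up to 64 μg/mL, giving 0.64% final DMSO at the top concentration. Growth was read as OD600 in a microtiter plate reader.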"}, "Enterococcus faecalis": {"test_system": "Enterococcus faecalis", "test": "Antibacterial activity against multidrug and vancomycin-resistant Enterococcus faecalis UW 2689 assessed as growth inhibition by broth microdilution method", "how_it_was_run": "as §1"}, "Streptococcus pneumoniae": {"test_system": "Streptococcus pneumoniae", "test": "Antibacterial activity against Streptococcus pneumoniae ATCC 49619 assessed as growth inhibition by broth microdilution method", "how_it_was_run": "as §2"}, "Staphylococcus aureus [1]": {"test_system": "Staphylococcus aureus", "test": "Antibacterial activity against multidrug and methicillin-resistant Staphylococcus aureus 25697 assessed as growth inhibition by broth microdilution method", "how_it_was_run": "as §1"}, "Staphylococcus aureus [2]": {"test_system": "Staphylococcus aureus", "test": "Antibacterial activity against Staphylococcus aureus ATCC 29213 assessed as growth inhibition by broth microdilution method", "how_it_was_run": "as §2"}, "Bacillus subtilis": {"test_system": "Bacillus subtilis", "test": "Antibacterial activity against Bacillus subtilis 168 trpC2 assessed as growth inhibition by broth microdilution method", "conditions": "subsp. subtilis str. 168", "how_it_was_run": "as §2"}}}
{"smiles": "C=C1NC(=O)C(C)C(CCC(C)C(=O)/C=C/C(C)=C/CCC(C)CCCCCC)OC(=O)C(CCC(N)=O)NC(=O)C(C)CNC1=O", "note": "(stereo not drawn)", "values": [{"measurement": "MIC", "setting": "Pseudomonas aeruginosa", "result": "> 64", "unit": "µg/mL"}, {"measurement": "MIC", "setting": "Escherichia coli", "result": "> 64", "unit": "µg/mL"}, {"measurement": "MIC", "setting": "Enterococcus faecalis", "result": "> 64", "unit": "µg/mL"}, {"measurement": "MIC", "setting": "Streptococcus pneumoniae", "result": "> 64", "unit": "µg/mL"}, {"measurement": "MIC", "setting": "Staphylococcus aureus [1]", "result": "> 64", "unit": "µg/mL"}, {"measurement": "MIC", "setting": "Staphylococcus aureus [2]", "result": "> 64", "unit": "µg/mL"}, {"measurement": "MIC", "setting": "Bacillus subtilis", "result": "> 64", "unit": "µg/mL"}]}
{"smiles": "CC(=O)C[C@@H](O)Cc1cc2cc(O)cc(O)c2c(=O)o1", "values": [{"measurement": "MIC", "setting": "Pseudomonas aeruginosa", "result": "> 64", "unit": "µg/mL"}, {"measurement": "MIC", "setting": "Escherichia coli", "result": "> 64", "unit": "µg/mL"}, {"measurement": "MIC", "setting": "Enterococcus faecalis", "result": "> 64", "unit": "µg/mL"}, {"measurement": "MIC", "setting": "Streptococcus pneumoniae", "result": "> 64", "unit": "µg/mL"}, {"measurement": "MIC", "setting": "Staphylococcus aureus [1]", "result": "> 64", "unit": "µg/mL"}, {"measurement": "MIC", "setting": "Staphylococcus aureus [2]", "result": "> 64", "unit": "µg/mL"}, {"measurement": "MIC", "setting": "Bacillus subtilis", "result": "> 64", "unit": "µg/mL"}]}
{"smiles": "C[C@@H](O)C[C@@H](O)Cc1cc2cc(O)cc(O)c2c(=O)o1", "values": [{"measurement": "MIC", "setting": "Pseudomonas aeruginosa", "result": "> 64", "unit": "µg/mL"}, {"measurement": "MIC", "setting": "Escherichia coli", "result": "> 64", "unit": "µg/mL"}, {"measurement": "MIC", "setting": "Enterococcus faecalis", "result": "> 64", "unit": "µg/mL"}, {"measurement": "MIC", "setting": "Streptococcus pneumoniae", "result": "> 64", "unit": "µg/mL"}, {"measurement": "MIC", "setting": "Staphylococcus aureus [1]", "result": "> 64", "unit": "µg/mL"}, {"measurement": "MIC", "setting": "Staphylococcus aureus [2]", "result": "> 64", "unit": "µg/mL"}, {"measurement": "MIC", "setting": "Bacillus subtilis", "result": "> 64", "unit": "µg/mL"}]}
{"smiles": "Cc1cc(=O)cc(Cc2cc(O)cc(O)c2)o1", "values": [{"measurement": "MIC", "setting": "Pseudomonas aeruginosa", "result": "> 64", "unit": "µg/mL"}, {"measurement": "MIC", "setting": "Escherichia coli", "result": "> 64", "unit": "µg/mL"}, {"measurement": "MIC", "setting": "Enterococcus faecalis", "result": "> 64", "unit": "µg/mL"}, {"measurement": "MIC", "setting": "Streptococcus pneumoniae", "result": "> 64", "unit": "µg/mL"}, {"measurement": "MIC", "setting": "Staphylococcus aureus [1]", "result": "> 64", "unit": "µg/mL"}, {"measurement": "MIC", "setting": "Staphylococcus aureus [2]", "result": "> 64", "unit": "µg/mL"}, {"measurement": "MIC", "setting": "Bacillus subtilis", "result": "> 64", "unit": "µg/mL"}]}
{"smiles": "COC(=O)c1oc(=O)c2c(O)c3c(=O)cc(C)oc3cc2c1O", "values": [{"measurement": "MIC", "setting": "Pseudomonas aeruginosa", "result": "> 64", "unit": "µg/mL"}, {"measurement": "MIC", "setting": "Escherichia coli", "result": "> 64", "unit": "µg/mL"}, {"measurement": "MIC", "setting": "Enterococcus faecalis", "result": 8, "unit": "µg/mL"}, {"measurement": "MIC", "setting": "Streptococcus pneumoniae", "result": 4, "unit": "µg/mL"}, {"measurement": "MIC", "setting": "Staphylococcus aureus [1]", "result": 2, "unit": "µg/mL"}, {"measurement": "MIC", "setting": "Staphylococcus aureus [2]", "result": 2, "unit": "µg/mL"}, {"measurement": "MIC", "setting": "Bacillus subtilis", "result": 8, "unit": "µg/mL"}]}
{"smiles": "O=C(O)CNc1ccccc1C(=O)O", "values": [{"measurement": "MIC", "setting": "Pseudomonas aeruginosa", "result": "> 64", "unit": "µg/mL"}, {"measurement": "MIC", "setting": "Escherichia coli", "result": "> 64", "unit": "µg/mL"}, {"measurement": "MIC", "setting": "Enterococcus faecalis", "result": "> 64", "unit": "µg/mL"}, {"measurement": "MIC", "setting": "Streptococcus pneumoniae", "result": "> 64", "unit": "µg/mL"}, {"measurement": "MIC", "setting": "Staphylococcus aureus [1]", "result": "> 64", "unit": "µg/mL"}, {"measurement": "MIC", "setting": "Staphylococcus aureus [2]", "result": "> 64", "unit": "µg/mL"}, {"measurement": "MIC", "setting": "Bacillus subtilis", "result": "> 64", "unit": "µg/mL"}]}
{"smiles": "O=C(O)c1cn(C2CC2)c2cc(N3CCNCC3)c(F)cc2c1=O", "note": "[CIPROFLOXACIN]", "values": [{"measurement": "MIC", "setting": "Pseudomonas aeruginosa", "result": 16, "unit": "µg/mL"}, {"measurement": "MIC", "setting": "Enterococcus faecalis", "result": 16, "unit": "µg/mL"}, {"measurement": "MIC", "setting": "Streptococcus pneumoniae", "result": 0.25, "unit": "µg/mL"}, {"measurement": "MIC", "setting": "Staphylococcus aureus [1]", "result": 8, "unit": "µg/mL"}, {"measurement": "MIC", "setting": "Staphylococcus aureus [2]", "result": 0.0625, "unit": "µg/mL"}, {"measurement": "MIC", "setting": "Bacillus subtilis", "result": 0.16, "unit": "µg/mL"}]}
{"smiles": "CC[C@H](C)[C@H]1C(=O)O[C@H](C(C)C)C(=O)N(C)[C@@H](C(C)C)C(=O)O[C@H](C(C)C)C(=O)N(C)[C@@H](C(C)C)C(=O)O[C@H](C(C)C)C(=O)N1C", "note": "[ENNIATIN B1]", "values": [{"measurement": "MIC", "setting": "Pseudomonas aeruginosa", "result": "> 64", "unit": "µg/mL"}, {"measurement": "MIC", "setting": "Escherichia coli", "result": "> 64", "unit": "µg/mL"}, {"measurement": "MIC", "setting": "Enterococcus faecalis", "result": 8, "unit": "µg/mL"}, {"measurement": "MIC", "setting": "Streptococcus pneumoniae", "result": 4, "unit": "µg/mL"}, {"measurement": "MIC", "setting": "Staphylococcus aureus [1]", "result": 8, "unit": "µg/mL"}, {"measurement": "MIC", "setting": "Staphylococcus aureus [2]", "result": 8, "unit": "µg/mL"}, {"measurement": "MIC", "setting": "Bacillus subtilis", "result": 16, "unit": "µg/mL"}]}
{"smiles": "CC(C)[C@H]1C(=O)O[C@H](C(C)C)C(=O)N(C)[C@@H](C(C)C)C(=O)O[C@H](C(C)C)C(=O)N(C)[C@@H](C(C)C)C(=O)O[C@H](C(C)C)C(=O)N1C", "note": "[ENNIATIN B]", "values": [{"measurement": "MIC", "setting": "Pseudomonas aeruginosa", "result": "> 64", "unit": "µg/mL"}, {"measurement": "MIC", "setting": "Escherichia coli", "result": "> 64", "unit": "µg/mL"}, {"measurement": "MIC", "setting": "Enterococcus faecalis", "result": "> 64", "unit": "µg/mL"}, {"measurement": "MIC", "setting": "Streptococcus pneumoniae", "result": 16, "unit": "µg/mL"}, {"measurement": "MIC", "setting": "Staphylococcus aureus [1]", "result": "> 64", "unit": "µg/mL"}, {"measurement": "MIC", "setting": "Staphylococcus aureus [2]", "result": "> 64", "unit": "µg/mL"}, {"measurement": "MIC", "setting": "Bacillus subtilis", "result": "> 64", "unit": "µg/mL"}]}
{"smiles": "CN(C)[C@@H]1C(O)=C(C(N)=O)C(=O)[C@@]2(O)C(O)=C3C(=O)c4c(O)cccc4[C@@](C)(O)[C@H]3C[C@@H]12", "note": "[TETRACYCLINE]", "values": [{"measurement": "MIC", "setting": "Pseudomonas aeruginosa", "result": 32, "unit": "µg/mL"}, {"measurement": "MIC", "setting": "Escherichia coli", "result": 0.5, "unit": "µg/mL"}, {"measurement": "MIC", "setting": "Enterococcus faecalis", "result": 64, "unit": "µg/mL"}, {"measurement": "MIC", "setting": "Streptococcus pneumoniae", "result": 0.0625, "unit": "µg/mL"}, {"measurement": "MIC", "setting": "Staphylococcus aureus [1]", "result": 32, "unit": "µg/mL"}, {"measurement": "MIC", "setting": "Staphylococcus aureus [2]", "result": 0.25, "unit": "µg/mL"}, {"measurement": "MIC", "setting": "Bacillus subtilis", "result": 4, "unit": "µg/mL"}]}
{"smiles": "CN[C@H](CC(C)C)C(=O)N[C@H]1C(=O)N[C@@H](CC(N)=O)C(=O)N[C@H]2C(=O)N[C@H]3C(=O)N[C@H](C(=O)N[C@H](C(=O)O)c4cc(O)cc(O)c4-c4cc3ccc4O)[C@H](O)c3ccc(c(Cl)c3)Oc3cc2cc(c3O[C@@H]2O[C@H](CO)[C@@H](O)[C@H](O)[C@H]2O[C@H]2C[C@](C)(N)[C@H](O)[C@H](C)O2)Oc2ccc(cc2Cl)[C@H]1O", "note": "[VANCOMYCIN]", "values": [{"measurement": "MIC", "setting": "Pseudomonas aeruginosa", "result": "> 64", "unit": "µg/mL"}, {"measurement": "MIC", "setting": "Escherichia coli", "result": "> 64", "unit": "µg/mL"}, {"measurement": "MIC", "setting": "Streptococcus pneumoniae", "result": 0.125, "unit": "µg/mL"}, {"measurement": "MIC", "setting": "Bacillus subtilis", "result": 0.125, "unit": "µg/mL"}]}
